Measured values published in ChEMBL document CHEMBL5321214, “Targeting the multifaceted neurotoxicity of Alzheimer's disease by tailored functionalisation of the curcumin scaffold” (Eur J Med Chem, 2023).
Calls of active or inactive are those of the source. No cut-off for these calls is given here.

Tests used:
[1] = Toxicity against Drosophila W1118 assessed as proportion of eclosed-flies at 1 uM measured after 72 hrs
[2] = Toxicity against Drosophila W1118 assessed as proportion of eclosed-flies at 10 uM measured after 72 hrs
Drosophila = test: Downregulation of SOD1 transcript expression in Spastin Drosophila (Tubulin/Gal4 RNAi DSpast) neurodegenerative model at 10 uM flies raised in compound-enriched food by real-time PCR analysis; format: functional
Method in brief: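 Total RNA from 5 third-instar Spastin-RNAi larvae raised on standard or compound-enriched food; Tubulin-Gal4/+ as control line. One-step SYBR RT-qPCR normalised to Rp49 by the 2^−ΔΔCt method. n = 3 experiments; one-way ANOVA, Tukey's test.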

SH-SY5Y [3] = test: Cytotoxicity against human SH-SY5Y cells assessed as decrease in cell viability at >2.5 uM incubated for 24 hrs by MTT assay; format: toxicity, cell-based
Method in brief: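 SH-SY5Y, 2×10^4 cells/well, grown 24 h then exposed 24 h (1.25–40 μM) at 37 °C, 5% CO2. MTT 0.5 mg/mL in HBSS for 2 h, washed, formazan dissolved in isopropanol, read at 570 nm (reference 690 nm).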

SH-SY5Y [4] = test: Antioxidant activity in human SH-SY5Y cells assessed as increase in intracellular GSH level at 2.5 uM incubated for 24 hrs by […] fluorescence analysis; format: functional
Method in brief: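 SH-SY5Y (2×10^4 cells/well) grown 24 h, then exposed to 2.5 μM for 24 h at 37 °C. Fluorescent probe added 30 min at 37 °C; read at ex 355/em 460 nm. GSH (μM) from a GSH standard curve. Mean ± SEM of three experiments; one-way ANOVA with Dunnett's test.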

Microglia = test: Antiinflammatory activity against Sprague-Dawley rat microglial cells assessed as downregulation of IL-1 beta mRNA expression at 2.5 uM pretreated with compound for 1 hr followed by LPS stimulation for 6 hrs by real-time PCR analysis; format: functional, cell-based; settings: time 7.0 hrs
Method in brief: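 Primary cortical microglia (postnatal day 1 rat pups, shaken off mixed glial cultures, ~97% Iba1-positive). Compound (DMSO ≤0.1%) for 1 h, then 100 ng/mL ultra-pure E. coli LPS for 6 h. QIAzol RNA extraction, SuperScript IV reverse transcription, real-time PCR. Mean ± SEM, n = 3 in triplicate; one-way ANOVA, Holm-Sidak test.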

[5] = Toxicity against Drosophila W1118 assessed as minimum toxic concentration by measuring eclosion rate measured for 72 hrs
[6] = Toxicity against Drosophila W1118 assessed as proportion of eclosed-flies at 30 uM measured after 72 hrs

CCCCn1cc(C/C(C(=O)/C=C/c2ccc(OC)cc2)=C(O)\C=C\c2ccc(OC)cc2)nn1
Activity [1]: 95.238%
Activity [2]: 93.831%
inhibition (Drosophila): Active
Activity (SH-SY5Y [3]): Toxic
Activity (SH-SY5Y [4]): 40%
Activity (Microglia): Active
MTC [5]: 10 µM
Activity [6]: 85.461%
